# Sampled rows, rich in hits. Any-hit rate of the full collection: about 2.3%.
# SR-BI DiI-HDL act = enhances SR-BI lipid uptake from DiI-HDL | 0.096% of 320,000 active | CHO ldlA[mSR-BI] cells, DiI-HDL uptake fluorescence, 3 h; 100 = double the neutral-control signal | activation, % at 12.5 µM;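 active means mean replicate activation of at least 60% and every replicate at or above 60%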;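 further: 0% = median plate neutral-control signal and 100% = twice that signal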
#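 system = CHO ldlA[mSR-BI] cells, LDL receptor-null, SR-BI overexpressing | medium = Ham's F12 with 0.5% BSA, HEPES 25 mM, pH 7.4 | probe or stimulus = DiI-HDL 10 µg/mL | compound dosing = single-point compound dose | incubation = compound exposure 3 h, 37 °C | technique = DiI fluorescence, bottom read | read-out = cell-associated DiI fluorescence as measure of HDL uptake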
# SR-BI DiI inh = inhibitors of mouse SR-BI mediated HDL lipid uptake | 0.96% of 320,000 active | inhibition, % at 12.5 µM | ldlA[mSR-BI] CHO cells, DiI-HDL uptake fluorescence, 3 h | AID 488896;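 active means mean replicate inhibition of at least 70% and a set share of replicates each scoring 70 or more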;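 further: 0% = median of neutral control wells and 100% = median of positive control wells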
# Target sequence (Q61009 whole entry, looked up): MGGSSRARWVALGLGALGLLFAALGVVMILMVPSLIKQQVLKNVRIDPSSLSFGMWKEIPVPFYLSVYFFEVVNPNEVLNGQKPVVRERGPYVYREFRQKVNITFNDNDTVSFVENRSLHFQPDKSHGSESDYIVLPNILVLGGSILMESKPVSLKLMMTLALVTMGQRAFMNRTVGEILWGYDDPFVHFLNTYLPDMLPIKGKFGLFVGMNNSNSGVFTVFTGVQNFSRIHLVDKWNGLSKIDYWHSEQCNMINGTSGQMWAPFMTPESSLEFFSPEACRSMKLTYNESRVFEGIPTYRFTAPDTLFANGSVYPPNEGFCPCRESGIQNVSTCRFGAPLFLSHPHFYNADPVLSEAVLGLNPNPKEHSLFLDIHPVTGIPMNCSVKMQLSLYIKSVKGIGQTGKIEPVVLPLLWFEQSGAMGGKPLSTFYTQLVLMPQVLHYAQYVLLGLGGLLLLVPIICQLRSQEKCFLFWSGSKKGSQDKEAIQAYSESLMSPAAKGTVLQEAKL
# CAL PDZ FP-1 = inhibitors of human CAL PDZ peptide binding. Q9HD26. purified CAL PDZ, TMR-peptide fluorescence polarization, 1 h. inhibition, % at 20 µM. 0.02% of 330,000 active. AID 504414;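 active means highest replicate inhibition of at least 40%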;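 further: plate controls were DMSO neutral control wells for no effect and unlabeled competitor peptide control wells for full effect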
#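 Test system: tagged CAL PDZ domain / Buffer or medium: sodium phosphate/NaCl buffer pH 7.4 with TCEP, IgG, Thesit / Reagent: TMR-labelled reporter peptide T*-PRC34 bound in PDZ groove / Compound dosing: single point, 20 µM / Schedule: 1 h incubation at room temperature before polarization reading / Technique: fluorescence polarization (mP) / Benchmarks: unlabelled peptide, DMSO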
# ATG4B inh = inhibitors of human ATG4B cysteine protease | ATG4B cleavage of LC3-PLA2, NBD-HPC fluorescence, 1 h | 0.51% of 340,000 active | inhibition, % at 8.33 µM | Q9Y4P1; in the data active means inhibition above about 40%
# CAL PDZ FP-2 = CAL PDZ (human) peptide binding inhibition | Q9HD26 | purified CAL PDZ, TMR-peptide fluorescence polarization, 1 h | inhibition, % at 24.9 µM | 0.92% of 300,000 active;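 active means mean inhibition of at least 30% with at least half of replicates also reaching 30%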;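 further: 0% = DMSO neutral control and 100% = excess unlabeled competitor peptide PRC23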
# ATG4B conf = ATG4B (human) inhibition, single-dose confirmed | AID 504757 | inhibition, % at 8.33 µM | ATG4B protease fluorescent substrate cleavage assay | shares compounds with ATG4B inh | 92% of 320 active; in the data active means inhibition above about 39%
# PLA2 counter = PLA2 (human) inhibition in ATG4B counter-screen; shares compounds with ATG4B inh; inhibition, % at 8.33 µM; AID 588402; 66% of 1,600 active; purified PLA2, NBD-C6-HPC fluorescence, 45 min; in the data active means inhibition above about 50%
# Target sequence (P04054 whole entry, looked up): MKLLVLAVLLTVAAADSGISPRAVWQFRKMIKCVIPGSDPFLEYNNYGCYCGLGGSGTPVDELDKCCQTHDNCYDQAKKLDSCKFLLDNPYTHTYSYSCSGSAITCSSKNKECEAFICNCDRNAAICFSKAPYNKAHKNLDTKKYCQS
# An asterisk follows results filed as active; / = no result given.
SMILES,SR-BI DiI-HDL act,SR-BI DiI inh,CAL PDZ FP-1,ATG4B inh,CAL PDZ FP-2,PLA2 counter,others
CC1(C)CC[C@]2(C(=O)O[C@@H]3OC(CO)[C@@H](O)[C@H](O)[C@H]3O)CC[C@]3(C)C(=CCC4[C@@]5(C)CC[C@H](O[C@@H]6OC(C(=O)O)[C@@H](O)[C@H](O)[C@H]6O)C(C)(C)C5CC[C@]43C)[C@@H]2C1 (some centres not stated),15.4,-15.4,-0.6,-2.6,-11.3,/,
O=C(CCCN1C(=O)/C(=C/c2ccccc2Cl)SC1=S)NNC(=O)c1cccnc1,-10.5,10.5,-0.9,7.8,/,/,
COc1ccccc1-c1nnc(SCC(=O)Nc2cccnc2Cl)n1C,47.4,-47.4,-0.4,-0.1,-7.0,/,
COc1ccccc1CNC(=O)c1ccccc1OCc1ccc(F)cc1,-13.9,13.9,-0.8,44.4*,-6.9,27.5,ATG4B conf=74.8*
O=C1c2ccccc2C(=O)N1c1ncc(Cc2ccc(Cl)cc2)s1,0.3,-0.3,-11.2,80.4*,-6.8,64.5*,
O=C(NN=C1CCCCCC1)c1cn(-c2ccccc2)nc1-c1ccccc1,-14.1,14.1,0.6,43.4*,-5.6,3.3,ATG4B conf=62.1*
Cc1ccc(CSCC(=O)Nc2cc(S(=O)(=O)N3CCOCC3)ccc2OCC(F)(F)F)cc1,18.9,-18.9,-0.4,-16.4,-16.6,/,
C[C@H]1C=CC(=O)O[C@H]1c1ccccc1,9.8,-9.8,-1.9,-5.5,1.5,/,
COc1cc(/C=C/C(=O)O)cc(S(=O)(=O)Nc2cc(Cl)c(Cl)cc2Cl)c1OC,-3.9,3.9,-0.9,41.1*,-8.4,7.3,ATG4B conf=52.1*
O=C1CCCC2=C1C1(CCCCC1)N=C(Nc1nc3ccccc3s1)N2,-26.3,26.3,-1.9,55.1*,/,-13.7,
COc1ccc(C2=NOC(Cn3nc(C(=O)NCc4cccc(C(F)(F)F)c4)cc3-c3ccccc3)C2)cc1 (configuration not stated),-31.2,31.2,-0.4,66.9*,5.3,82.3*,
COc1ccccc1OCc1ccc(C(=O)n2nc(C)c(Cl)c2C)o1,7.7,-7.7,-0.4,75.1*,/,77.2*,
NC(=O)c1ccc(C(F)(F)F)n(Cc2c(Cl)cccc2Cl)c1=O,-27.2,27.2,0.4,46.6*,/,49.5,
NC(=O)c1ccc(Oc2ccc3c(c2)CCC3)c([N+](=O)[O-])c1,5.2,-5.2,-2.3,80.2*,28.3,85.4*,
Cc1c(Cl)cccc1NC(=S)NCCc1ccc(Cl)cc1,-30.5,30.5,-1.2,85.6*,-3.8,88.6*,
O=C(NCCc1ccc(Cl)cc1Cl)c1ccc2nc[nH]c2c1,2.3,-2.3,-2.3,42.5*,-4.4,51.0*,
NC(=O)c1ccc(-n2nnnc2Oc2ccccc2)cc1,23.4,-23.4,-0.7,54.5*,-2.6,49.8,
CN1CCN(C2=C(Cl)C(=O)c3ccccc3C2=O)CC1,-11.2,11.2,2.3,73.3*,3.8,-16.3,ATG4B conf=30.2
CC(C)NC(=O)c1cc2c(-c3ccc(Cl)cc3)nn(C)c2s1,-45.9,45.9,-1.1,-8.5,-2.3,/,
Cc1ccccc1N(C=O)c1ccccc1C,-12.6,12.6,-0.7,-8.9,/,/,
CCOC(=O)Nc1nc(C)c(C(=O)c2ccc(Cl)cc2)s1,10.8,-10.8,/,12.4,-4.3,/,
COc1ccc(NC(=S)NNC(=S)Nc2cccc(C(F)(F)F)c2)cc1,-53.5,53.5,0.0,-5.8,-5.2,/,
COc1ccc(NS(=O)(=O)c2cccc(C(=O)NN=Cc3ccc(O)c(OC)c3)c2)cc1,-20.8,20.8,-1.4,-3.7,/,/,
COc1ccc(/C=N/NC(=O)C(=O)/C=C2\NC3(CCCC3)Cc3ccccc32)cc1,-69.6,69.6,-5.0,32.6,-1.4,/,
COc1ccc(-c2cc(C(F)(F)F)nc(SCc3cccc(C(=O)O)c3)n2)cc1,9.4,-9.4,-3.4,43.6*,-5.2,55.8*,
SMILES,SR-BI DiI-HDL act,SR-BI DiI inh,CAL PDZ FP-1,ATG4B inh,CAL PDZ FP-2,PLA2 counter,others
Cc1ccc(C2CC(C(F)F)n3ncc(C(=O)Nc4cnn(Cc5ccccc5C)c4)c3N2)cc1 (configuration not stated),-12.2,12.2,0.4,53.7*,1.5,71.3*,
COc1ccc(OCc2cc(C(=O)NCc3cccc(C)n3)no2)c(Cl)c1,-27.7,27.7,-3.3,10.6,-4.3,/,
Cc1c(Cl)cccc1NC(=O)CN1CCN(CCN=CC2=C(O)CC(c3ccccc3)CC2=O)CC1 (configuration not stated),-31.1,31.1,0.4,-1.5,-3.9,/,
COc1ccc(NC(=O)C2CCCN(S(=O)(=O)c3ccc4c(c3)CCCN4C(C)=O)C2)cc1Cl (configuration not stated),-18.2,18.2,-1.0,-13.2,-4.7,/,
Cc1ccc(OCC(=O)N2CCc3ccccc32)cc1,10.2,-10.2,-2.3,-0.3,0.4,/,
Cc1ccc(NC(=O)CN2CCCC2c2cccn2C)cc1C (configuration not stated),-13.0,13.0,-0.7,-4.3,-5.9,/,
C#CCOCCOCCOCCNc1nc(N2CCN(C(=O)CCCCCCCCCCNC(=O)[C@H]([C@@H](C)CC)n3cc(CCCCN=C(N)N)nn3)CC2)nc(N2CCN(C(=O)CCCCCCCCCCNC(=O)[C@H](CCCCN)n3cc(C)nn3)CC2)n1,/,/,/,56.9*,/,28.0,ATG4B conf=28.2
O=C(CCCn1c(=S)[nH]c2cc3c(cc2c1=O)OCO3)N1CCN(c2ccc(Cl)cc2)CC1,-19.0,19.0,22.6,53.0*,-4.0,56.6*,
Cc1ccc(S(=O)(=O)Oc2ccc(C(c3c(C)[nH][nH]c3=O)c3c(C)[nH][nH]c3=O)cc2)cc1,27.5,-27.5,-1.2,70.4*,1.9,67.9*,
O=C1c2cccc(Cl)c2C(=O)c2c1cccc2N1CCCC1,/,/,0.1,48.4*,-0.2,63.3*,
COc1ccc(OCC(=O)NC(=O)c2ccccc2OC)c([N+](=O)[O-])c1,49.4,-49.4,-1.8,-2.5,-0.4,/,
Clc1ccccc1CSc1cnnc2ccccc12,14.4,-14.4,-1.9,6.7,-4.1,/,
O=C(/C=C/NNC(=O)c1cccc(Br)c1)c1cccc(Br)c1,-68.1,68.1,-2.4,-1.2,-10.7,/,
Cc1cc(C(=O)N/N=C/c2cc(Br)cc(Br)c2OC(=O)c2cccc(F)c2)n[nH]1,-121.5,121.5*,-0.9,44.0*,/,42.0,
Cc1cccn2c(=O)c(/C=C(\C#N)C(=O)NCc3ccco3)c(N3CCCCC3)nc12,-42.2,42.2,-3.8,62.7*,-3.6,60.0*,
C/C=C/c1ccc(Oc2nnnn2-c2ccc(C(N)=O)cc2)c(OC)c1,-9.7,9.7,-2.0,69.3*,0.9,80.5*,
CSc1cccc(NC(=S)N2CCCN(Cc3ccc(F)cc3)C2)c1,/,/,-3.4,17.8,-4.1,/,

# Assay outcomes: PubChem, several laboratories
